The values below come from ChEMBL document CHEMBL6134794, “Anti-Schistosomal activity and ADMET properties of 1,2,5-oxadiazinane-containing compound synthesized by visible-light photoredox catalysis” (RSC Med Chem, 2024).

As usually defined, the Papp is the rate of passage across a membrane or cell layer, normalised by area and donor concentration. As a reminder, the logD is lipophilicity at a set pH, counting ionised and neutral species. Read a high logD as higher lipophilicity.

A short description of series [1]: Stability of the compound at pH 1.2 at 5 uM assessed as compound remaining incubated for 5 hrs by LC-MS/MS analysis relative to control. The series is classed as physicochemical. The conditions noted are these: buffer, read-out: Stability. The gist of the method: (§1)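 Compound at 5 μM in pH 1.2 dissolution test solution 1 or in PBS pH 7.4, held at 37 °C for 0, 1 and 5 h. Reactions were quenched with acetonitrile and centrifuged. Parent remaining was quantified by LC-MS/MS as a percentage of the 0 h sample.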

A short description of series [2]: Metabolic stability in human liver microsome assessed as compound remaining at 500 uM incubated for 60 mins in presence of NADPH and G6PDH by LC-MS/MS analysis. The conditions noted are these: liver microsomes. For orientation: Liver microsomes are vesicles of endoplasmic reticulum, rich in cytochrome P450 enzymes.
The test system of series [3] is Schistosoma mansoni. Briefly: Anti-schistosomal activity against adult male Schistosoma mansoni assessed as motility by measuring pairing and varied movement intensity using viability scale at 10 uM incubated for 1 hr by inverted microscopic analysis. The series is classed as functional.
A short description of series [4]: Cardiotoxicity in human iPSC-CM cells assessed as decrease in beat interval by measuring calcium ion influx at 20 uM incubated for 60 mins by fluorescent indicator analysis. Type of series: toxicity, cell-based. The note with it: 1 h. In short, it runs like this: (§2)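 Human iPS cell-derived cardiomyocytes were seeded at 30,000 cells/well on gelatin and maintained 9 days. Cells were then stained with a Ca²⁺-sensitive cardiotoxicity dye kit. Ca²⁺ transients were recorded on an FDSS kinetic imager before and after compound addition.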

Series [5] in a line: Apparent permeability in human Caco-2 cells at 25 uM incubated for 2 hrs by LC-MS/MS analysis. The series is classed as ADME, cell-based. The gist of the method: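 Compound at 25 µM in HBSS added to the apical side of cultured Caco-2 monolayers in transwells, with HBSS plus 1% BSA on the basolateral side. After 2 h both compartments were collected, acetonitrile-treated and centrifuged. Supernatants were quantified by LC-MS/MS and Papp calculated. "High" class means Papp above that of propranolol.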
A general note: Caco-2 cells form a polarised layer with tight junctions and transporters.

For series [6], the system named is Schistosoma mansoni. Briefly: Anti-schistosomal activity against adult male Schistosoma mansoni assessed as worm death at 10 uM incubated for 1 to 120 hrs by inverted microscopic analysis. Type of series: functional, organism-based. The note with it: time 1-120 hrs. The gist of the method: (§3)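 Adult worms freshly isolated from infected mice; cultured in RPMI 1640 with 5% FBS and penicillin/streptomycin, with or without compound (0.1, 1, 10 μM), at 37°C under 5% CO₂.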

Series [7] is described as follows: Metabolic stability in mouse liver microsome assessed as compound remaining at 500 uM incubated for 60 mins in presence of NADPH and G6PDH by LC-MS/MS analysis. The conditions noted are these: liver microsomes.
Series [8] can be described thus: Lipophilicity, logD of the compound in phosphate-buffered saline (PBS) at pH 7.4 at 100 uM incubated for 20 mins by UPLC analysis. Type of series: physicochemical. The conditions noted are these: buffer, pH 7.4, 20 min. In short, it runs like this: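 Compound at 100 μM final in PBS with 1% DMSO. logD (pH 7.4) was derived from UPLC (BEH C18) retention times against standards of known logD. Mobile phase was ammonium acetate/acetonitrile, 2–98% B over 1 min at 0.8 mL/min.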

In series [9] the test system is Schistosoma mansoni. Briefly: Anti-schistosomal activity against adult female Schistosoma mansoni assessed as motility by measuring full detachment with weak movement using viability scale at 10 uM incubated for 1 hr by inverted microscopic analysis. Type of series: functional. In short, it runs like this: as §3
Series [10] has as its system HeLa. As to the kind of experiment: Cytotoxicity against human HeLa cells assessed as cell viability at 10 uM incubated for 48 hrs by absorbance based WST-8 assay (reference value: 100 %). The series is classed as functional. The conditions noted are these: read-out: Activity. The gist of the method:
(§4)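 HeLa cells seeded at 1,000 cells/well and exposed to compound at 10, 20 or 30 μM for 2 days. WST-8 absorbance was read at 405 nm. Viability is expressed relative to DMSO-treated wells (100%).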
For orientation: Formazan colour is commonly taken as a measure of viable cells.

Series [11] is described as follows: Cardiotoxicity in human iPSC-CM cells assessed as effect on pulse waveform by measuring calcium ion influx at 0.2 uM incubated for 60 mins by fluorescent indicator analysis. Type of series: toxicity, cell-based. The note with it: 1 h. In short, it runs like this: as §2
Series [12] can be described thus: Cardiotoxicity in human iPSC-CM cells assessed as effect on beat intervals by measuring calcium ion influx at 0.2 uM incubated for 60 mins by fluorescent indicator analysis. Type of series: toxicity, cell-based. The conditions noted are these: 1 h. In short, it runs like this:
as §2

Series [13] is described as follows: Cardiotoxicity in human iPSC-CM cells assessed as effect on pulse waveform by measuring calcium ion influx at 20 uM incubated for 60 mins by fluorescent indicator analysis. Type of series: toxicity, cell-based. The note with it: 1 h. The gist of the method: as §2
The nature of series [14]: Metabolic stability in human liver microsome assessed as compound remaining at 500 uM incubated for 10 mins in presence of NADPH and G6PDH by LC-MS/MS analysis. The conditions noted are these: liver microsomes.
Series [15] can be described thus: Stability of the compound at pH 1.2 at 5 uM assessed as compound remaining incubated for 1 hrs by LC-MS/MS analysis relative to control. The series is classed as physicochemical. The note with it: buffer, read-out: Stability. In short, it runs like this: as §1
Series [16] can be described thus: Metabolic stability in mouse liver microsome assessed as compound remaining at 500 uM incubated for 10 mins in presence of NADPH and G6PDH by LC-MS/MS analysis. The conditions noted are these: liver microsomes.
Series [17] has as its system Schistosoma mansoni. Briefly: Anti-schistosomal activity against adult female Schistosoma mansoni assessed as motility by measuring full detachment with weak movement using viability scale at 10 uM incubated for 24 hrs by inverted microscopic analysis. Type of series: functional.
The nature of series [18]: Cardiotoxicity in human iPSC-CM cells assessed as decrease in beat interval by measuring calcium ion influx at 2 uM incubated up to 30 mins by fluorescent indicator analysis. The note with it: 0.5 h. The series is classed as toxicity, cell-based. The gist of the method: as §2
Series [19] relates to Schistosoma mansoni. As to the kind of experiment: Anti-schistosomal activity against adult male Schistosoma mansoni assessed as motility by measuring measuring pairing and varied movement intensity using viability scale at 10 uM incubated for 24 hrs by inverted microscopic analysis. The series is classed as functional.
Series [20] can be described thus: Cardiotoxicity in human iPSC-CM cells assessed as effect on pulse waveform by measuring calcium ion influx at 2 uM incubated for 60 mins by fluorescent indicator analysis. Type of series: toxicity, cell-based. The conditions noted are these: 1 h. In short, it runs like this: as §2
Series [21] deals with Schistosoma mansoni. Briefly: Anti-schistosomal activity against adult male Schistosoma mansoni assessed as motility by measuring pairing and varied movement intensity using viability scale at 10 uM incubated for 120 hrs by inverted microscopic analysis. Type of series: functional.
Series [22] is described as follows: Stability of the compound in PBS at pH 7.4 at 5 uM assessed as compound remaining incubated for 1 hr by LC-MS/MS analysis relative to control. The series is classed as physicochemical. The conditions noted are these: read-out: Stability. In short, it runs like this:
as §1

Series [23] in a line: Cardiotoxicity in human iPSC-CM cells assessed as effect on beat interval by measuring calcium ion influx at 2 uM measured within 60 mins by fluorescent indicator analysis. The conditions noted are these: 1 h. The series is classed as toxicity, cell-based. In short, it runs like this:
as §2

Series [24] deals with Schistosoma mansoni. As to the kind of experiment: Anti-schistosomal activity against adult female Schistosoma mansoni assessed as motility by measuring full detachment with weak movement using viability scale at 10 uM incubated for 120 hrs by inverted microscopic analysis. The series is classed as functional.
Series [25] has as its system Schistosoma mansoni. As to the kind of experiment: Anti-schistosomal activity against adult female Schistosoma mansoni assessed as worm death at 10 uM incubated for 1 to 120 hrs by inverted microscopic analysis. Type of series: functional, organism-based. The conditions noted are these: time 1-120 hrs. The gist of the method: as §3
A short description of series [26]: Cardiotoxicity in human iPSC-CM cells assessed as effect on beat intervals by measuring calcium ion influx at 0.2 to 20 uM incubated for 60 mins by fluorescent indicator analysis. The conditions noted are these: 1 h, dose 0.2-20 µM. Type of series: toxicity, cell-based. The gist of the method: as §2
In series [27] the test system is Schistosoma mansoni. As to the kind of experiment: Anti-schistosomal activity against adult female Schistosoma mansoni assessed as motility by measuring pairing and varied movement intensity using viability scale at 10 uM incubated for 24 hrs by inverted microscopic analysis. The series is classed as functional.
The subject of series [28] is Schistosoma mansoni. As to the kind of experiment: Anti-schistosomal activity against adult female Schistosoma mansoni assessed as motility by measuring pairing and varied movement intensity using viability scale at 10 uM incubated for 1 hr by inverted microscopic analysis. Type of series: functional.
Series [29] relates to Schistosoma mansoni. Briefly: Anti-schistosomal activity against adult female Schistosoma mansoni assessed as motility by measuring pairing and varied movement intensity using viability scale at 10 uM incubated for 120 hrs by inverted microscopic analysis. Type of series: functional.
Series [30] can be described thus: Stability of the compound in PBS at pH 7.4 at 5 uM assessed as compound remaining incubated for 5 hrs by LC-MS/MS analysis relative to control. Type of series: physicochemical. The conditions noted are these: read-out: Stability. The gist of the method:
as §1

Series [31] can be described thus: Cardiotoxicity in human iPSC-CM cells assessed as effect on pulse waveform by measuring calcium ion influx at 0.2 to 20 uM incubated for 60 mins by fluorescent indicator analysis. The series is classed as toxicity, cell-based. The note with it: 1 h, dose 0.2-20 µM. In short, it runs like this: as §2
Series [32] concerns HeLa. Briefly: Cytotoxicity against human HeLa cells assessed as cell viability at 30 uM incubated for 48 hrs by absorbance based WST-8 assay (reference value: 100 %). Type of series: functional. The conditions noted are these: read-out: Activity. In short, it runs like this: as §4

Active and inactive are the calls of the source. The rule behind the calls is not given here.

Turning to `O=C(C1CCCCC1)N1CON2CCc3ccccc3C2C1` (stereo not given), in [1], the remaining at 5 h, 5 µM came out at 94.9%. Further, the remaining at 1 h, 500 µM in [2] was 5.9%; in [7], 0.2%. The Activity in [3] is 3; in [4], “Toxic”; in series [9], 2; in series [11] it was “Non-toxic”; in series [12], “Non-toxic”; in series [13], “Non-toxic”. Further, the Activity in [17] was 2; in series [18], “Toxic”; in series [19] it was 3; in series [20], “Non-toxic”; in series [21], 3; in [23] it was “Non-toxic”. In addition, the Activity in series [24] was 2.3. Also, in [5], the Papp at 2 h, 25 µM came to 30.5 ×10⁻⁶ cm/s. In addition, in series [6], the result was inactive. Besides, in series [8], the logD was found to be 4.1. The viability at 10 µM in [10] worked out at 93.1%. The remaining at 10 min, 500 µM in series [14] is 47.3%; in [16], 2.7%. For the same compound, the remaining at 1 h, 5 µM was found to be 95.1% in [15] and 95.2% in series [22].
For `O=C(C1CCCCC1)N1CC(=O)N2CCc3ccccc3C2C1` (stereo not given) [PRAZIQUANTEL], the remaining at 5 h, 5 µM in series [1] was 95%; in series [30] it was 100%. Besides, the Activity is on record as 3.7 in [3]; “Non-toxic” in series [26]; 3.3 in series [27]; 3.7 in [28]; 3.3 in series [29]; 3.7 in series [19]. In addition, the Activity in series [21] was 3.3; in series [31], “Non-toxic”. Moreover, the Papp at 2 h, 25 µM in series [5] is 37.3 ×10⁻⁶ cm/s. The outcome in series [6] and in [25] was inactive. For the same compound, the remaining at 1 h, 5 µM was found to be 93.1% in [15] and 103% in series [22]. Moreover, the viability at 30 µM in series [32] worked out at 97.1%.
